Consider 17 molecules from ChEMBL document CHEMBL1157900, “Bivalent 5,8,9,13b-tetrahydro-6H-isoquino[1,2-a]isoquinolines and -isoquinolinium salts: novel heterocyclic templates for butyrylcholinesterase inhibitors” (Bioorg Med Chem Lett, 2010).

Molecules are shown by their SMILES. Activity calls are given as the source filed them. The rule behind the calls is not given here. Where only a bound is given, the exact number is not on record here.

One data set deals with Acetylcholinesterase (Electrophorus electricus, UniProt O42275). As to the kind of experiment: Inhibition of Electric eel AChE after 2 mins by colorimetric Ellman assay. In general terms: In Ellman's method for cholinesterases, released thiocholine reacts with DTNB.
Acetylcholinesterase, sequence (O42275 whole entry): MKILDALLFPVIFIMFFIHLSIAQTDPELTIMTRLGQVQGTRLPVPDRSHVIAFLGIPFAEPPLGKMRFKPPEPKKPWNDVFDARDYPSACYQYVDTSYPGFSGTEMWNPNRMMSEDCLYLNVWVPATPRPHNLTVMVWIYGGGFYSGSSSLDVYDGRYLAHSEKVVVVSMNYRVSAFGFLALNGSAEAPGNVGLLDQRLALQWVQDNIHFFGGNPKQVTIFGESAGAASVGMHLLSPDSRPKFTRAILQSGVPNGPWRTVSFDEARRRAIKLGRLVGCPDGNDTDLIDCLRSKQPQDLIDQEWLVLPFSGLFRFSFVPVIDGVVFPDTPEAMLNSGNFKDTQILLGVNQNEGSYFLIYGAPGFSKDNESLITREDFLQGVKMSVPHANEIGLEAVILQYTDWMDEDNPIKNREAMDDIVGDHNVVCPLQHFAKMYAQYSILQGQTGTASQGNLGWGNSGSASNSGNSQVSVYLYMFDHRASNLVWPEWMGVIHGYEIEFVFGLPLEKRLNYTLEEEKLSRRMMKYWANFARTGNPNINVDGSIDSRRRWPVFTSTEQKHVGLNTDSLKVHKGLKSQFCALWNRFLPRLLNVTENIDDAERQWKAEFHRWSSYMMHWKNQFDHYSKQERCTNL
The target of the next data set is Cholinesterase (Equus caballus, UniProt P81908). The experiment in a line: Inhibition of Equine serum BChE after 2 mins by colorimetric Ellman assay.
Cholinesterase, sequence (P81908 whole entry): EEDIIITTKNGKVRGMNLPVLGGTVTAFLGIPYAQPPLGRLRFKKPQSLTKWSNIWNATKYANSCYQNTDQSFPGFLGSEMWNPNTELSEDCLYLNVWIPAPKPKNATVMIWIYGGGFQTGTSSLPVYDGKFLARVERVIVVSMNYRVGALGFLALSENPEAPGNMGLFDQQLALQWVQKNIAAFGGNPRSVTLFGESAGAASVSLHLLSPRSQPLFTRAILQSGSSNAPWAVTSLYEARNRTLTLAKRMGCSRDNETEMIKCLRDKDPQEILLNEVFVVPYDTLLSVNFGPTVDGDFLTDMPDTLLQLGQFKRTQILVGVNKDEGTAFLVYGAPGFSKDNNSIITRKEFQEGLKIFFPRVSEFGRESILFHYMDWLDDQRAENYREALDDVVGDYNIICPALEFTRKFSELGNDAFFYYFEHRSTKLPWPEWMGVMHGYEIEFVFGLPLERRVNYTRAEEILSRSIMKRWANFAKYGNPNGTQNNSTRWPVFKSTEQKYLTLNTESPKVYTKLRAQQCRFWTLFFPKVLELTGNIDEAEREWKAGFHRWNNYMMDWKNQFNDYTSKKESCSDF
A short description of data set [1]: Cytotoxicity against human SH-SY5Y cells assessed as cell viability after 24 hrs by MTT assay. In kind it is cell-based. Put shortly:
(§1)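 Photometric MTT cell-viability readout after compound exposure of human neuronal (SH-SY5Y) or glial (MG-U87) cells. CC50 reported as mean ± SD of at least three experiments, each run in triplicate.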
(Tetrazolium assays rely on reduction of a dye to a coloured formazan, in cell work by metabolically active cells.)

Data set [2] in a line: Cytotoxicity against human U87MG cells assessed as cell viability after 24 hrs by MTT assay. In kind it is cell-based, U-87MG ATCC. Put shortly:
as §1

Data set [3] can be described thus: Selectivity ratio of IC50 for Electric eel AChE to IC50 for equine serum BChE.
Data set [4] has as its target Cholinesterase (Equus caballus) (UniProt P81908). The experiment in a line: Competitive inhibition of Equine serum BChE by Lineweaver-Burke plot. The method, boiled down: (§2)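 Equine serum BChE. Substrate-velocity curves were recorded at various substrate concentrations, each at several fixed inhibitor concentrations. Data were plotted as reciprocal velocity against reciprocal substrate concentration (Lineweaver-Burk). Km was taken as the negative reciprocal of the x-intercept and Vmax as the reciprocal of the y-intercept, then compared across inhibitor concentrations.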

The target is the same in data set [5]. The experiment in a line: Reversible inhibition of Equine serum BChE by Lineweaver-Burke plot. The method, boiled down:
as §2

Cholinesterase (Equus caballus), sequence (P81908 whole entry): as above

For the molecule `COc1ccc2c(c1)CCN1CCc3ccccc3C21` (centres undefined), the IC50 on Acetylcholinesterase (read-out: IC50) and at Cholinesterase (read-out: IC50) was more than 10000 µM each time. In addition, the CC50 (in general, the concentration giving 50% cytotoxicity) at 24 h was determined as 171 µM in data set [1] and 775 µM in data set [2].

Turning to `C[N+]12CCc3ccccc3C1c1ccc(OCCCCOc3ccc4c(c3)CC[N+]3(C)CCc5ccccc5C43)cc1CC2` (centres undefined), the IC50 was found to be 0.39 µM at Acetylcholinesterase (read-out: IC50) and 0.051 µM at Cholinesterase (read-out: IC50). In addition, the Ratio IC50 in data set [3] came to 8.8.

For the molecule `c1ccc2c(c1)CCN1CCc3cc(OCCCCCCCCCCCCOc4ccc5c(c4)CCN4CCc6ccccc6C54)ccc3C21` (centres undefined), the IC50 at Acetylcholinesterase (read-out: IC50) turned out to be 4.1 µM; at Cholinesterase (read-out: IC50) it was 0.92 µM. The Ratio IC50 in data set [3] came out at 4.2. For the same molecule, in data set [2], the CC50 at 24 h turned out to be 46.6 µM.

In the case of `C[N+]12CCc3ccccc3C1c1ccc(OCCCCCCCCCCCCOc3ccc4c(c3)CC[N+]3(C)CCc5ccccc5C43)cc1CC2` (centres undefined), the IC50 on Acetylcholinesterase (read-out: IC50) was 0.12 µM; on Cholinesterase (read-out: IC50), 0.036 µM; at Cholinesterase (read-out: pIC50 (converted)), 0.0353 µM. The Ratio IC50 in data set [3] was determined as 3.4.

In the case of `C[N+]12CCc3ccccc3C1c1ccc(OCCCOc3ccc4c(c3)CC[N+]3(C)CCc5ccccc5C43)cc1CC2` (centres undefined), the IC50 on Acetylcholinesterase (read-out: IC50) is 0.45 µM; at Cholinesterase (read-out: IC50), 0.16 µM.

With `c1ccc2c(c1)CCN1CCc3cc(OCCCCCCOc4ccc5c(c4)CCN4CCc6ccccc6C54)ccc3C21` (centres undefined), the IC50 at Acetylcholinesterase (read-out: IC50) came to 0.69 µM; on Cholinesterase (read-out: IC50), 0.014 µM. Also, the inhibition result in data set [4] and in data set [5] was “Active” throughout. The Ratio IC50 in data set [3] amounted to 48.9. Further, the CC50 at 24 h worked out at 7.4 µM in data set [1] and 20.7 µM in data set [2].

Consider `C[N+]12CCc3ccccc3C1c1ccc(OCCCCCOc3ccc4c(c3)CC[N+]3(C)CCc5ccccc5C43)cc1CC2` (centres undefined), for which the IC50 at Acetylcholinesterase (read-out: IC50) stood at 0.28 µM; on Cholinesterase (read-out: IC50), 0.047 µM. Further, the Ratio IC50 in data set [3] was 5.9.

On to `c1ccc2c(c1)CCN1CCc3cc(OCCCCOc4ccc5c(c4)CCN4CCc6ccccc6C54)ccc3C21` (centres undefined), for which the IC50 at Acetylcholinesterase (read-out: IC50) was determined as 1.1 µM; at Cholinesterase (read-out: IC50), 0.017 µM. The Ratio IC50 in data set [3] stood at 76.2. The CC50 at 24 h is 6.35 µM in data set [1] and 19.5 µM in data set [2].

Turning to `CN1CCc2ccccc2Cc2ccc(OCCCCCCCCOc3ccc4c(c3)CCN(C)CCc3ccccc3C4)cc2CC1`, the IC50 at Acetylcholinesterase (read-out: IC50) was 2 µM; on Cholinesterase (read-out: IC50), 0.21 µM. Further, in data set [3], the Ratio IC50 was determined as 9.9.

As to `C[N+]12CCc3ccccc3C1c1ccc(OCCCCCCOc3ccc4c(c3)CC[N+]3(C)CCc5ccccc5C43)cc1CC2` (centres undefined), the IC50 at Acetylcholinesterase (read-out: IC50) is 0.15 µM; on Cholinesterase (read-out: IC50), 0.027 µM. Moreover, in data set [3], the Ratio IC50 came out at 5.6.

As to `COc1ccc2c(c1)CC[N+]1(C)CCc3ccccc3C21` (centres undefined), the IC50 on Acetylcholinesterase (read-out: IC50) is 8.8 µM; on Cholinesterase (read-out: IC50), 6.4 µM. Besides, the Ratio IC50 in data set [3] is 1.4.

In the case of `COc1ccc2c(c1)CCN(C)CCc1ccccc1C2`, the IC50 at Acetylcholinesterase (read-out: IC50) and at Cholinesterase (read-out: IC50) was more than 10000 µM throughout.

Turning to `c1ccc2c(c1)CCN1CCc3cc(OCCCCCCCCOc4ccc5c(c4)CCN4CCc6ccccc6C54)ccc3C21` (centres undefined), the IC50 came out at 1.2 µM on Acetylcholinesterase (read-out: IC50) and 0.68 µM on Cholinesterase (read-out: IC50). The Ratio IC50 in data set [3] turned out to be 3. The figures for the CC50 at 24 h in data set [1] and in data set [2] were 19.2 µM and 42 µM, respectively.

With `c1ccc2c(c1)CCN1CCc3cc(OCCCOc4ccc5c(c4)CCN4CCc6ccccc6C54)ccc3C21` (centres undefined), the results for the IC50 at Acetylcholinesterase (read-out: IC50) and on Cholinesterase (read-out: IC50) were 4.5 µM and 0.15 µM, respectively. For the same molecule, the Ratio IC50 in data set [3] came out at 30.8. The CC50 at 24 h in data set [1] was 8.94 µM; in data set [2], 26.9 µM.

Regarding `C[N+]12CCc3ccccc3C1c1ccc(OCCCCCCCCOc3ccc4c(c3)CC[N+]3(C)CCc5ccccc5C43)cc1CC2` (centres undefined), the figures for the IC50 on Acetylcholinesterase (read-out: IC50) and on Cholinesterase (read-out: IC50) were 0.28 µM and 0.11 µM, respectively. Moreover, the Ratio IC50 in data set [3] was 2.5.

Take `c1ccc2c(c1)CCN1CCc3cc(OCCCCCOc4ccc5c(c4)CCN4CCc6ccccc6C54)ccc3C21` (centres undefined): the IC50 on Acetylcholinesterase (read-out: IC50) is 0.65 µM; at Acetylcholinesterase (read-out: pIC50 (converted)), 0.308 µM; on Cholinesterase (read-out: IC50), 0.017 µM. In addition, the Ratio IC50 in data set [3] came out at 38.3. Besides, the CC50 at 24 h in data set [2] came to 8.7 µM.

For `CN1CCc2ccccc2Cc2ccc(OCCCOc3ccc4c(c3)CCN(C)CCc3ccccc3C4)cc2CC1`, the IC50 at Acetylcholinesterase (read-out: IC50) is 4.8 µM; at Cholinesterase (read-out: IC50), 0.14 µM. In addition, the Ratio IC50 in data set [3] is 34.
